In ChEMBL document CHEMBL1129414, “Synthesis and cytotoxic and antitumor activity of esters in the 1,2-dihydroxy-1,2-dihydroacronycine series” (J Med Chem, 1996) one finds IC50 and Activity data, which are given here for twelve compounds.

The test system of one assay is L1210. The assay can be described thus: Compound was tested in vitro for cytotoxicity on L1210 leukemic cells by using MTT assay. It counts as functional, cell-based. Particulars: Mus musculus. In a few lines:
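L1210 cells were grown in RPMI 1640 with 10% fetal calf serum, 2 mM L-glutamine and 10 mM HEPES (pH 7.4). Cells were exposed for 48 h to nine serial drug dilutions in triplicate, and viability was read by MTT. IC50 is the concentration halving optical density versus untreated controls, given as mean ± SEM of at least 3 independent experiments.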

Assay [1] deals with P388. As to the kind of experiment: Compound was tested for antitumor activity against P388 leukemia cells at the dose of 12.5 mg/kg ip. Format: functional, Mus musculus.
The test system of assay [2] is MC-38. As to the kind of experiment: Compound was tested for antitumor activity against colon 38 adenocarcinoma cells at the dose of 6.25 mg/kg ip. Format: functional, Mus musculus.
The subject of assay [3] is MC-38. As to the kind of experiment: Compound was tested for antitumor activity against colon 38 adenocarcinoma cells at the dose of 12.5 mg/kg ip. It counts as functional, Mus musculus.
The subject of assay [4] is P388. As to the kind of experiment: Compound was tested for antitumor activity against P388 leukemia cells at the dose of 50 mg/kg ip. Format: functional, Mus musculus.
Assay [5] relates to P388. The assay can be described thus: Compound was tested for antitumor activity against P388 leukemia cells at the dose of 12.5 mg/kg ip. The conditions noted are these: Mus musculus.
Assay [6] concerns P388. As to the kind of experiment: Compound was tested for antitumor activity against P388 leukemia cells at the dose of 25 mg/kg ip. Format: functional, Mus musculus.
The test system of assay [7] is P388. As to the kind of experiment: Compound was tested for antitumor activity against P388 leukemia cells at the dose of 25 mg/kg iv. Format: functional, Mus musculus.
For assay [8], the system named is MC-38. As to the kind of experiment: Compound was tested for antitumor activity against colon 38 adenocarcinoma cells at the dose of 200 mg/kg ip. Format: functional, Mus musculus.
For assay [9], the system named is P388. The assay can be described thus: Compound was tested for antitumor activity against P388 leukemia cells at the dose of 200 mg/kg ip. Format: functional, Mus musculus.

As to `COc1cc2c(c3c1c(=O)c1ccccc1n3C)[C@@H](O)[C@@H](OC(=O)c1ccccc1)C(C)(C)O2`, the IC50 (commonly the midpoint of a concentration-inhibition curve) in the assay with L1210 was 7.1 µM. The Activity in the assay on P388 [1] is 258%; in the assay with MC-38 [2], 18%.

As for `COc1cc2c(c3c1c(=O)c1ccccc1n3C)[C@@H](OC(C)=O)[C@@H](OC(=O)c1ccccc1)C(C)(C)O2`, the Activity worked out at 13% in the assay on MC-38 [3] and 201% in the assay on P388 [4]. The compound also came in with an IC50 with L1210 of 5 µM.

`COc1cc2c(c3c1c(=O)c1ccccc1n3C)[C@@H](O)[C@@H](O)C(C)(C)O2` had an IC50 in the assay on L1210 of 80.6 µM.

As to `COc1cc2c(c3c1c(=O)c1ccccc1n3C)[C@@H](O)[C@@H](OC(C)=O)C(C)(C)O2`, 8.9 µM corresponded to half-maximal inhibition in the assay on L1210 (IC50).

For `Cn1c2ccccc2c(=O)c2ccc3c(c21)[C@@H](O)[C@@H](O)C(C)(C)O3`, the IC50 with L1210 was more than 50 µM.

For `Cn1c2ccccc2c(=O)c2ccc3c(c21)[C@H]1OC(=O)O[C@H]1C(C)(C)O3`, the IC50 in the assay with L1210 is more than 50 µM.

In the assay with L1210, `CC(=O)O[C@@H]1c2c(ccc3c(=O)c4ccccc4n(C)c23)OC(C)(C)[C@@H]1OC(C)=O` yielded an IC50 of more than 50 µM.

For the compound `Cn1c2ccccc2c(=O)c2ccc3c(c21)C=CC(C)(C)O3`, in the assay on L1210, half-maximal inhibition (IC50) required 29.7 µM.

Consider `COc1cc2c(c3c1c(=O)c1ccccc1n3C)[C@H]1OC(=O)O[C@H]1C(C)(C)O2`, for which, in the assay on L1210, the IC50 is 0.32 µM. The Activity with MC-38 [2] came to 68%; with P388 [5], 202%.

In the case of `COc1cc2c(c3c1c(=O)c1ccccc1n3C)[C@@H](OC(C)=O)[C@@H](OC(C)=O)C(C)(C)O2`, the Activity in the assay with MC-38 [3] worked out at 0%; in the assay with P388 [6], 289%; in the assay with P388 [7], 220%. The same compound showed an IC50 in the assay on L1210 of 5.8 µM.

Take `COc1cc2c(c3c1c(=O)c1ccccc1n3C)C=CC(C)(C)O2` [ACRONINE]: the Activity with MC-38 [8] was 4%; in the assay on P388 [9], 125%. The compound further registered a 50% inhibitory concentration (IC50) with L1210 of 24.1 µM.

`COc1cc2c(c3c1c(=O)c1ccccc1n3C)CCC(C)(C)O2` [DIHYDROACRONYCINE]: the IC50 in the assay with L1210 came to 34.3 µM.
